Screens (PubChem)
An excerpt weighted towards active compounds, which were near 2.1% of everything screened.
SUMO1-SIM PPI: modulators of human SUMO1-mediated protein-protein interactions; SUMO1 binding to a labelled peptide, TR-FRET, 1 h; 0.33% of 360,000 active; inhibition, % at 20 µM; AID 602429; P63165; in the data active = inhibition above about 37%
Target sequence (P63165 whole entry, looked up): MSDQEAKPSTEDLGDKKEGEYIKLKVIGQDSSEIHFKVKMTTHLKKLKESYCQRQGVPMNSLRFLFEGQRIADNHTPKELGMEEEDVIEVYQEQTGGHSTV
Scp-1 inhibitor: blocks human Scp-1 phosphatase activity; inhibition, % at 20 µM; Recombinant Scp1, phosphopeptide, malachite green phosphate absorbance; Q9GZU7; 0.88% of 340,000 active;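 active = inhibition above about 50% at 20 µM, limit read from the data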
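Test system: SCP-1 phosphatase catalytic domain, residues 76-261; measured by: colorimetric phosphate reagent with accelerator and stabiliser, absorbance at 630 nm; timing: enzyme reaction 45 min at room temperature, colour 5 min, stabilisation 30 min; also added: Phosphorylated 17-residue peptide substrate; compound dosing: one concentration, 20 µM, with 1.0% DMSO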
LMPTP inh: LMPTP (human) inhibition. recombinant LMPTP-A, OMFP fluorogenic substrate, fluorescence intensity. inhibition, % at 20 µM. 0.22% of 360,000 active;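 active = compounds that cut the enzyme signal by at least half of the control window in the single-dose screen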
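test system = LMPTP-A | amount = 0.625 nM LMPTP-A final | reagent = fluorogenic phosphatase substrate OMFP at 400 µM final | incubation = 50 min at room temperature | benchmarks = no-enzyme low control, uninhibited high control | medium = Bis-Tris pH 6.0, DTT, detergent | signal = fluorescence intensity of OMFP turnover product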
STEP inh: inhibitors of human striatal-enriched phosphatase STEP | recombinant STEP, OMFP fluorogenic substrate, fluorescence | P54829 | 0.25% of 360,000 active | inhibition, % at 20 µM;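 active = inhibition at 20 µM, scaled per plate between control wells, above about 37%, limit read from the data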
Target sequence (P54829 whole entry, looked up): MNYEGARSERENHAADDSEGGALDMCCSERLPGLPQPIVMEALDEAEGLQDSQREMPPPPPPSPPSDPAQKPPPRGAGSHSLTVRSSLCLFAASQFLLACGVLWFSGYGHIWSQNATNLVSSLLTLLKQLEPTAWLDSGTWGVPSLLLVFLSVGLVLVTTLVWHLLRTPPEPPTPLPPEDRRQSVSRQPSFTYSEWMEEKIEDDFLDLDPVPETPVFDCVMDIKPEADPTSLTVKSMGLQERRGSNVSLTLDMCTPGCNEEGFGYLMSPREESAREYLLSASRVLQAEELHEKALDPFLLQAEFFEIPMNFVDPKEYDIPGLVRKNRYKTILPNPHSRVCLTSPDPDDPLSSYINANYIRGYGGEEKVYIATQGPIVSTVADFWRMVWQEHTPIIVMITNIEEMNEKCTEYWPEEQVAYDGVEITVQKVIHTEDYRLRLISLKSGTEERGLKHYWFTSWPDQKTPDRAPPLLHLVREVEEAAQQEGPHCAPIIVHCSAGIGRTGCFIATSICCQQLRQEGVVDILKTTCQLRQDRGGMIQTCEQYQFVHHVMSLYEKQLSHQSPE
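Assay system: isolated STEP enzyme / Timing: 20 min at room temperature, dark / Doses: 20 µM, 1% DMSO / Technique: fluorescence intensity, excitation 480 nm, emission 540 nm / Reagent: fluorogenic phosphatase substrate OMFP at 25 µM final / Measure: percent inhibition scaled to no-enzyme and uninhibited-enzyme controls, plate-pattern corrected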
DNMT1 inh: DNMT1 (human) enzyme inhibition; P26358; DNMT1 molecular beacon, Hinp1I cleavage, fluorescence; inhibition (reported as % activation of signal), % at 10 µM; 0.83% of 360,000 active; AID 588458; in the data active = inhibition above about 50%
GRK2 inh: inhibitors of human GRK2 displacing RNA aptamer | P25098 | bead flow cytometry, FAM-aptamer displacement from GRK2 | inhibition of aptamer binding, % at 10 µM | 0.59% of 330,000 active;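 active = inhibition of aptamer binding above 40%, roughly 3 SD of noise, on plates passing a quality check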;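 also: median bead fluorescence of bound FAM aptamer so fluorescent compounds give negative values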
Scp1 confirm: Scp-1 (human) inhibition, single-dose confirmed; shares compounds with Scp-1 inhibitor; recombinant SCP-1 catalytic domain, phosphate release, malachite green absorbance; inhibition, % at 20 µM; 61% of 2,500 active; AID 540281
MG interference: interferes with malachite green readout, flagging false Scp-1 hits; Colorimetric interference counterscreen, malachite green absorbance 630 nm; 2,500 tested, under 10 active; shares compounds with Scp-1 inhibitor; apparent inhibition (interference), % at 20 µM; AID 540313;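 also: compounds added after enzyme reaction finished so only phosphate colour detection is probed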
Scp-1 Tm shift: validation of human Scp-1 inhibitors by thermal shift binding | 25% of 1,500 active | shares compounds with Scp-1 inhibitor | thermal shift relative to vanadate control, % at 40 µM | Recombinant SCP1, Sypro Orange thermal shift Tm | AID 540329;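 active = substances whose mean melting-temperature shift, as a percentage of the reference inhibitor's shift, reaches about 5.3%, limit read from the data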
Of the large screens only hits and unclear results are named; the others gave an inactive call (follow-up assays come after a bar, where shown).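 The calls were made as follows, unless noted: active = inhibition of at least 30% at 20 µM; inactive = the rest.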

O=S(=O)(/N=C(/Nc1ccccn1)c1ccccc1)c1ccc(F)cc1	none
CCOC(=O)c1cc(-c2ccc(/C=N\n3cnnc3)o2)ccc1Cl	none
CCc1ccccc1NC(=O)N1CCc2ccccc21	none
COc1ccc(OCC(O)CN2CCc3ccccc3C2)cc1 (stereo not drawn)	none
Cc1ccc(S(=O)(=O)/N=C2/C=C(Sc3ncn[nH]3)C(=O)c3ccccc32)c(C)c1	none (no result: SUMO1-SIM PPI, Scp-1 inhibitor, LMPTP inh, STEP inh, DNMT1 inh)
Cc1ccc(CNC(=O)CN(C)S(=O)(=O)c2ccc3c(c2)n(C)c(=O)c(=O)n3C)cc1	none | Scp1 confirm inactive | MG interference inactive
C=C(CN(C)C)C(=O)c1ccc(OC2OC(COC(C)=O)C(OC(C)=O)C(OC(C)=O)C2OC(C)=O)cc1 (stereo not drawn)	none (no result: GRK2 inh)
COc1ccc(Br)cc1C(=O)N/N=C/c1ccc([N+](=O)[O-])cc1	Scp-1 inhibitor 99 | Scp1 confirm 33 | MG interference inactive | Scp-1 Tm shift inactive
CN(CC(=O)NCc1ccc(F)cc1)S(=O)(=O)c1ccc2c(c1)n(C)c(=O)c(=O)n2C	none
CN(CC(=O)Nc1cccc(F)c1)C(=O)c1cc([N+](=O)[O-])ccc1N1CCOCC1	none
CC[N+](C)(CC)CC(=O)OCC1C(C)C=C(C)CC1C (stereo not drawn)	Scp-1 inhibitor 56 | Scp1 confirm inactive | MG interference inactive
CCc1ccc(C(C)NC(=O)Cn2cnc3c(=O)n(C)c(=O)n(C)c32)cc1 (stereo not drawn)	none | Scp1 confirm inactive | MG interference inactive
COC(=O)c1ccc(/C=N/NC(=O)c2cccc(F)c2)cc1	Scp-1 inhibitor 87 | Scp1 confirm 48 | MG interference inactive | Scp-1 Tm shift inactive
Cc1c(Br)c(C(=O)N2CCc3ccccc32)nn1C	none
O=C(CN1C(=O)c2ccccc2C1=O)NN1C(=O)c2ccccc2C1=O	Scp-1 inhibitor 55.5 | Scp1 confirm inactive | MG interference inactive
Cc1ccc2nc(/C(C#N)=C/c3ccc(-c4ccccc4C(=O)O)o3)[nH]c2c1	Scp-1 inhibitor 54 | Scp1 confirm 47 | MG interference inactive | Scp-1 Tm shift 7.3
Cc1sc(NC(=O)Cn2nc(C(F)(F)F)cc2C)c(C(=O)OC(C)C)c1C	Scp-1 inhibitor 63.5 | Scp1 confirm inactive | MG interference inactive
CCC(C)C1Nc2ccc(C(=O)NCc3ccc4c(c3)OCO4)cc2NC1=O (stereo not drawn)	none | Scp1 confirm inactive | MG interference inactive
COCCn1nnnc1C(C(C)C)N1CCSCC1 (stereo not drawn)	Scp-1 inhibitor 67.0 | Scp1 confirm inactive | MG interference inactive
COc1ccccc1CCC(=O)N(C)CC(=O)Nc1ccc(F)cc1	none
COc1ccc(S(=O)(=O)NC(=O)C2(C)CCN2C(=O)CC2CCCC2)cc1 (stereo not drawn)	none (no result: Scp-1 inhibitor, GRK2 inh)
Cc1noc(C)c1S(=O)(=O)N(C)C[C@H]1Oc2ccc(NS(=O)(=O)c3cn(C)cn3)cc2C(=O)N([C@H](C)CO)C[C@@H]1C	Scp-1 inhibitor 53 | Scp1 confirm inactive | MG interference inactive
C/C(CC(=O)Nc1ccc(N(C)C)cc1)=N\NC(=O)c1ccc(C(C)(C)C)cc1	none
O=C1/C(=C/c2cccs2)SC(=S)N1NS(=O)(=O)c1ccccc1	none
CC(=O)Nc1ccc(S(=O)(=O)N2CCN(S(=O)(=O)c3ccc(NC(C)=O)cc3)CC2)cc1	none
Cn1nnnc1Sc1ncnc2scc(-c3cccs3)c12	Scp-1 inhibitor 58.2 (no result: SUMO1-SIM PPI, LMPTP inh, STEP inh, DNMT1 inh) | Scp1 confirm inactive | MG interference inactive
Brc1ccc(CSc2ncn[nH]2)cc1	Scp-1 inhibitor 51 | Scp1 confirm inactive | MG interference inactive
Cc1ccccc1NC(=O)CSc1nnc2ccc(-c3ccccn3)nn12	none
O=C(/C=C/Nc1ccc(F)cc1)c1ccc(Br)cc1	none
CN(CCCC1CCCC1)C(=O)c1cc(COc2ccc(F)c(F)c2)on1	Scp-1 inhibitor 63 | Scp1 confirm inactive | MG interference inactive
CCCCN(C(=O)c1cnccn1)c1c(N)n(CCC)c(=O)[nH]c1=O	Scp-1 inhibitor 99 | Scp1 confirm inactive | MG interference inactive
CC(C)NC(=O)N(C)C[C@H]1Oc2ccc(NS(=O)(=O)c3cn(C)cn3)cc2C(=O)N([C@H](C)CO)C[C@@H]1C	Scp-1 inhibitor 82 | Scp1 confirm inactive | MG interference inactive
O=C(CNC(=O)c1ccc(Br)o1)NNC(=O)COc1ccccc1Cl	none
CCOC(=O)CSc1nc(=O)n2cccc(C)c2n1	none
COc1nc(=O)n(C2CCCO2)cc1C (stereo not drawn)	Scp-1 inhibitor 85 (no result: GRK2 inh) | Scp1 confirm inactive | MG interference inactive
COCCNC(=O)C(c1ccc(F)cc1)N(C(=O)CCC(=O)Nc1ccccn1)c1ccc(C)cc1 (stereo not drawn)	none
CCN1C(=O)C(=O)N(CC(=O)c2[nH]c(C)c(C(C)=O)c2C)C1=O	none
O=C(O)c1ccc(Cl)c(N2C(=O)Nc3ccccc3N2O)c1	none
Cc1noc(C)c1NC(=O)N(C)C[C@H]1Oc2c(NC(=O)c3ccncc3)cccc2C(=O)N([C@H](C)CO)C[C@@H]1C	Scp-1 inhibitor 61 | Scp1 confirm inactive | MG interference inactive
O=C(Nc1cccc(O)c1)c1cc(-c2cccs2)on1	none
Cc1cc(C(=O)O)cc(S(=O)(=O)NNC(=O)c2cccs2)c1C	Scp-1 inhibitor 53 | Scp1 confirm inactive | MG interference inactive
Cc1cccc(NC(=O)CSc2nc(N)c(NC(=O)c3ccccc3F)c(=O)[nH]2)c1	none
CCn1cc(S(=O)(=O)c2ccc(C)cc2)c(=O)c2cc(F)c(N3CCN(C)CC3)cc21	Scp-1 inhibitor 61 | Scp1 confirm inactive | MG interference inactive
Cc1c(NC(=O)CC2NC(=O)NC2=O)c(=O)n(-c2ccccc2)n1C (stereo not drawn)	none (no result: SUMO1-SIM PPI, Scp-1 inhibitor, LMPTP inh, STEP inh, DNMT1 inh) | Scp1 confirm inactive | MG interference inactive
